Experimental data from ChEMBL document CHEMBL1177726, “Amphiphilic amide nitrones: a new class of protective agents acting as modifiers of mitochondrial metabolism” (J Med Chem, 2010).
Converted amounts (≈) assume the structure as drawn. The source made the active and inactive calls. No cut-off for these calls is given here.

Experiments:
Rattus norvegicus [1] = species on record: Rattus norvegicus; assay: Induction of Electron transport protein complex 1 in Sprague-Dawley rat cortical mitochondria assessed as reduction of ferric cyanide at 10 uM after 30 mins
Outline: (§1)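 Submitochondrial particles from rat cortical mitochondria were preincubated 30 min with nitrone (10 μM), dopamine, or both. Ferricyanide reduction was then followed from the 440 minus 490 nm difference in the presence of antimycin A and azide at 37.5 C, as a read-out of iron-sulfur cluster N2 activity. Activity is given as nmol/mg protein/min, mean ± SEM, N = 10.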

Rotifers [2] = assay: Protection against doxorubicin-induced toxicity in Rotifers assessed as viability at 10 uM after 24 hrs; assay type: functional, Rotifera
Outline: (§2)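 Individually housed Philodina rotifers were exposed for 24 h to H2O2 or doxorubicin (200 μM), with nitrone (10 μM) added at the same time. Read-out was % viable animals. Vehicle controls came from the same stock culture and were run in parallel. Mean ± SEM, N = 10; ANOVA with Bonferroni t test.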

Rotifers [3] = assay: Protection against hydrogen peroxide-induced toxicity in Rotifers assessed as viability at 10 uM after 24 hrs; assay type: functional, Rotifera; outline: as §2
[4] = Inhibition of doxorubicin-induced cell death in Sprague-Dawley rat primary mixed cortical cells at 10 uM after 24 hrs by trypan blue absorbance assay; assay type: functional
Outline: (§3)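 Mixed cortical cultures from E15 rat embryos were exposed for 24 h to H2O2, peroxynitrite or doxorubicin (200 μM), with nitrone (10 μM) added at the same time. Cell death was measured by trypan blue absorbance at 590 nm and expressed as % inhibition. Mean ± SEM, N = 10; ANOVA with Bonferroni t test against vehicle.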

[5] = Inhibition of peroxynitrite-induced cell death in Sprague-Dawley rat primary mixed cortical cells at 10 uM after 24 hrs by trypan blue absorbance assay; assay type: functional; outline: as §3
[6] = Inhibition of hydrogen peroxide-induced cell death in Sprague-Dawley rat primary mixed cortical cells at 10 uM after 24 hrs by trypan blue absorbance assay; assay type: functional; outline: as §3
[7] = Lipophilicity, log K in methanol-water mixture by HPLC; assay type: physicochemical
Outline: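 Nitrones in methanol (1.0 mg/mL) were run by reverse-phase C18 HPLC, eluted with MeOH/water from 9:1 to 7:3 v/v at 0.8 mL/min. Retention values were extrapolated to 100% aqueous to give log k'W.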

Rattus norvegicus [8] = species on record: Rattus norvegicus; assay: Induction of Electron transport protein complex 1 in Sprague-Dawley rat cortical mitochondria assessed as reduction of ferric cyanide at 10 uM after 30 mins in presence of EPBNAH
Rattus norvegicus [9] = species on record: Rattus norvegicus; assay: Induction of Electron transport protein complex 1 in Sprague-Dawley rat cortical mitochondria assessed as reduction of ferric cyanide at 10 uM after 30 mins in presence of dopamine; outline: as §1
Rattus norvegicus [10] = species on record: Rattus norvegicus; assay: Restoration of FCCP-induced decrease of mitochondrial membrane potential in Sprague-Dawley rat forebrain mitochondria at 0.8 uM treated 15 mins before FCCP challenge measured after 30 mins by rhodamine 123 fluorescence assay; assay type: functional
Outline: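 Rat forebrain mitochondria respired on 6 mM glutamate/malate at 37.5 C with nitrone. FCCP (0.2 μM) was added at 15 min to partly collapse the potential, and rhodamine 123 fluorescence quenching was recorded directly at 30 min. Potential was calculated by the Scaduto and Grotyohann method. Mean ± SEM of at least four preparations.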

Rattus norvegicus [11] = species on record: Rattus norvegicus; assay: Inhibition of rotenone-induced electron leakage in Sprague-Dawley rat forebrain mitochondria assessed as NBT reduction at 0.8 uM after 30 mins; assay type: functional
Outline: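 Forebrain mitochondria from 3-month-old rats, in Tris-KCl phosphate medium at pH 7.4, respired on 6 mM glutamate and 6 mM malate at 37.5 C with nitrone for 30 min. NBT reduction was run with 3 μM rotenone and 3 mM azide, and the formazan was then extracted and measured. Mean ± SEM of at least four independent preparations.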

Rotifers [12] = assay: Inhibition of water soluble peroxide formation in Rotifers cultures; assay type: functional, organism-based; conditions: Rotifera; TDE = time-dependent effect
Rattus norvegicus [13] = species on record: Rattus norvegicus; assay: Inhibition of water soluble peroxide formation in Sprague-Dawley rat forebrain mitochondria at 0.8 uM after 30 mins by FOX assay; assay type: functional
Outline: (§4)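 Rat forebrain mitochondria respired on 6 mM glutamate/malate with nitrone at 37.5 C for 30 min, then were put on ice and homogenized in H2SO4. The supernatant was mixed with FeSO4, xylenol orange and sorbitol at 0.07 M H2SO4, held 30 min at 25 C in the dark, and read at 570 nm. Mean ± SEM of at least four independent preparations.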

[14] = Antioxidant activity assessed as reduction of ABTS radical measured for 30 mins; assay type: functional
Outline: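 ABTS cation radical at 105 μM final, test compound at 0.5 mM final, DMSO vehicle at 2.5% final in controls. The reaction is started by adding the nitrone, and loss of radical is followed at 420 nm every minute for 30 min. Results are reduced ABTS•+ per 30 min as mean ± SEM, N = 10, compared with vehicle by ANOVA with Bonferroni t test.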

[15] = Antioxidant activity assessed as ABTS radical scavenging activity assessed as burstlike formation of intensely green colored ABTS radical measured for 30 mins; assay type: functional
Outline: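 Fenton-initiated ABTS cation radical formation: water, ABTS (1 mM stock), FeSO4 (0.5 mM stock), test compound (1 mM stock in DMSO), reaction started with H2O2 (10 mM stock). Absorbance read at 420 nm every minute over 30 min. Controls got DMSO vehicle, 10% final. Scavenging is seen as suppression of time-dependent radical formation.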

[16] = Solubility in water; assay type: physicochemical
[17] = Critical micellar concentration of the compound; assay type: physicochemical
Outline: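 Nitrone solutions in ultrapure water were measured at 25 C by the Wilhelmy plate method with a tensiometer. The cmc was taken as the breakpoint of the plot of surface tension against log concentration.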

Rattus norvegicus [18] = species on record: Rattus norvegicus; assay: Inhibition of water soluble peroxide formation in Sprague-Dawley rat forebrain mitochondria at 0.4 uM after 30 mins by FOX assay; assay type: functional; outline: as §4

Row | Compound | logKw [7] | solubility [16] [mg/mL] | Activity (Rattus norvegicus [1]) [nmol/mg/min] | Activity (Rotifers [2]) [%] | Activity (Rotifers [3]) [%] | inhibition at 10 µM [4] [%] | inhibition at 10 µM [5] [%] | inhibition at 10 µM [6] [%] | Activity (Rattus norvegicus [8]) [nmol/mg/min] | Activity (Rattus norvegicus [9]) [nmol/mg/min] | Activity (Rattus norvegicus [10]) | inhibition (Rattus norvegicus [11]) | inhibition (Rotifers [12]) | inhibition (Rattus norvegicus [13]) [%] | Activity [14] [nmol] | Activity [15] [nmol] | CMC [17] [mM] | inhibition (Rattus norvegicus [18]) [%]
1 | CC(C)(C)/[N+]([O-])=C/c1ccccc1 | 1.62 | – | 107 | 18.7 | 25.6 | 24.2 | 20.6 | 25 | 13 | 60 | – | – | – | – | – | – | – | –
2 | CC(C)(CNC(=O)[C@H](O)[C@H](O)[C@H](O[C@@H]1O[C@H](CO)[C@H](O)[C@H](O)[C@H]1O)[C@@H](O)CO)/[N+]([O-])=C/c1ccc(CNC(=O)CCC(F)(F)C(F)(F)C(F)(F)C(F)(F)C(F)(F)C(F)(F)F)cc1 | 4.71 | 270 (≈ 289 mM) | – | 46.7 | 30.1 | 32.8 | 30.3 | 42.6 | – | – | – | – | – | – | 42.6 | 90.7 | 0.18 | –
3 | CC(C)(CNC(=O)CCC(F)(F)C(F)(F)C(F)(F)C(F)(F)C(F)(F)C(F)(F)F)/[N+]([O-])=C/c1ccc(CNC(=O)[C@H](O)[C@H](O)[C@H](O[C@@H]2O[C@H](CO)[C@H](O)[C@H](O)[C@H]2O)[C@@H](O)CO)cc1 | – | – | – | 30.6 | 40.6 | 34.9 | 40.1 | 63.4 | – | – | – | – | – | – | – | – | 0.213 | –

Second part, led by results:

Row | logKw [7] | solubility [16] [mg/mL] | Compound | Activity (Rattus norvegicus [1]) [nmol/mg/min] | Activity (Rotifers [2]) [%] | Activity (Rotifers [3]) [%] | inhibition at 10 µM [4] [%] | inhibition at 10 µM [5] [%] | inhibition at 10 µM [6] [%] | Activity (Rattus norvegicus [8]) [nmol/mg/min] | Activity (Rattus norvegicus [9]) [nmol/mg/min] | Activity (Rattus norvegicus [10]) | inhibition (Rattus norvegicus [11]) | inhibition (Rotifers [12]) | inhibition (Rattus norvegicus [13]) [%] | Activity [14] [nmol] | Activity [15] [nmol] | CMC [17] [mM] | inhibition (Rattus norvegicus [18]) [%]
4 | 2.86 | 530 (≈ 771 mM) | CCCCCCCC(=O)NCc1ccc(/C=[N+](\[O-])C(C)(C)CNC(=O)[C@H](O)[C@H](O)[C@H](O[C@@H]2O[C@H](CO)[C@H](O)[C@H](O)[C@H]2O)[C@@H](O)CO)cc1 | 124 | 96.5 | 87.6 | 93 | 90.1 | 93 | 31 | 110 | Active | Active | tde | 80 | 49.1 | 96.8 | – | –
5 | – | 515 (≈ 749 mM) | CCCCCCCC(=O)NCC(C)(C)/[N+]([O-])=C/c1ccc(CNC(=O)[C@H](O)[C@H](O)[C@H](O[C@@H]2O[C@H](CO)[C@H](O)[C@H](O)[C@H]2O)[C@@H](O)CO)cc1 | 116 | 85.8 | 83 | 82 | 61 | 81 | 19 | 79 | – | Active | tde | 20 | – | – | – | 10
